ChEMBL document CHEMBL1134834, “Quinoxalinylethylpyridylthioureas (QXPTs) as potent non-nucleoside HIV-1 reverse transcriptase (RT) inhibitors. Further SAR studies and identification of a novel orally bioavailable hydrazine-based antiviral agent” (J Med Chem, 2001)

Assays:
[1] = tested on: Human immunodeficiency virus 1; experiment: Concentration which produces a 50% survival of HIV-1 infected cells relative to uninfected control C8166 cells; type: functional, organism-based; settings: Human immunodeficiency virus 1, C8166
CEM-SS [2] = experiment: Concentration which produces a 50% survival of HIV-1 infected cells relative to uninfected control CEM-SS cells (in vitro anti-HIV activity); type: functional, cell-based; settings: Homo sapiens
Procedure, shortened: (§1)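 CEM-SS T4 lymphocytes infected with wild-type HIV-1. Protection from virus-induced cell death is scored against an AZT-treated positive control run under identical conditions. […] SI = IC50/EC50.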

[3] = target: Human immunodeficiency virus type 1 reverse transcriptase (Human immunodeficiency virus 1, UniProt Q72547, Y181I); experiment: Inhibition of HIV-1 Mutant HIV-1 RT enzymes containing the single amino acid substitution Y181I
Daudi [4] = experiment: cytotoxicity on Daudi Human(DH) cell line (O.D.=0.129+/-0.018); type: functional; settings: read-out: TC50 (the source's name)
C8166 [5] = experiment: (§2) Concentration which results in 50% survival of uninfected untreated control C8166 cells (cytotoxicity of the compound); type: functional, cell-based; settings: Homo sapiens
Procedure, shortened: (§3)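 Toxicity in uninfected C8166 cells by MTT reduction to formazan, read spectrophotometrically.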

[6] = Selectivity index (IC50/EC50) was determined in CEM-SS cells; type: functional
Procedure, shortened: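 CEM-SS (T4 lymphocyte) cells infected with wild-type HIV-1 were scored for protection from virus-induced cell death. […] SI = IC50/EC50. An AZT-treated positive control was run in parallel under identical conditions.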

[7] = target: Human immunodeficiency virus type 1 reverse transcriptase (Human immunodeficiency virus 1, UniProt Q72547, Y188L); experiment: Inhibition of HIV-1 Mutant HIV-1 RT enzymes containing the single amino acid substitution Y188L
[8] = target: Human immunodeficiency virus type 1 reverse transcriptase (Human immunodeficiency virus 1, UniProt Q72547, K103N); experiment: Inhibition of HIV-1 Mutant HIV-1 RT enzymes containing the single amino acid substitution K103N
[9] = target: T1, Human immunodeficiency virus type 1 reverse transcriptase (Human immunodeficiency virus 1, UniProt Q72547); experiment: Inhibition of HIV-1 Mutant HIV-1 RT enzymes containing the single amino acid substitution […]
Mus musculus [10] = organism: Mus musculus; experiment: cytotoxicity on NSO murine cell line (O.D.=0.125+/-0.015); type: functional; settings: read-out: TC50 (the source's name)
[11] = Selectivity index (IC50/EC50) was determined in C8166 cells; type: functional
[12] = (§4) cytotoxicity on normal human lymphocytes(HL) (O.D.=0.114+/-0.01); type: functional; settings: read-out: TC50 (the source's name)
Murine cell line = experiment: (§5) cytotoxicity on 3T3 fibroblasts (3T3F) murine cell line (O.D.=0.131+/-0.014); type: functional; settings: Mus musculus, read-out: TC50 (the source's name)
[13] = target: T1, Human immunodeficiency virus type 1 reverse transcriptase; experiment: Inhibition of HIV-1 wild-type RT
CEM-SS [14] = experiment: (§6) Concentration which results in 50% survival of uninfected untreated control CEM-SS cells (cytotoxicity of the compound); type: functional, cell-based; settings: Homo sapiens, read-out: IC50 (the source's name)
[15] = target: Human immunodeficiency virus type 1 reverse transcriptase (Human immunodeficiency virus 1, UniProt Q72547, V106A); experiment: Inhibition of HIV-1 Mutant HIV-1 RT enzymes containing the single amino acid substitution V106A
Mus musculus [16] = organism: Mus musculus; experiment: Cytotoxicity against NSO murine cell line (O.D.=0.125+/-0.015); type: functional; settings: read-out: TC50 (the source's name)
NIH3T3 [17] = experiment: Cytotoxicity against 3T3 fibroblasts (3T3F) murine cell line (O.D.=0.131+/-0.014); type: functional; settings: Mus musculus, read-out: TC50 (the source's name)
Daudi [18] = experiment: Cytotoxicity against Daudi Human(DH) cell line (O.D.=0.129+/-0.018); type: functional; settings: read-out: TC50 (the source's name)
C8166 [19] = experiment: as §2; type: cell-based; settings: Homo sapiens; procedure, shortened: as §3
[20] = Cytotoxicity against normal human lymphocytes(HL) (O.D.=0.114+/-0.01); settings: read-out: TC50 (the source's name)
Daudi [21] = experiment: Cytotoxicity on Daudi Human(DH) cell line (O.D.=0.129+/-0.018); type: functional; settings: read-out: TC50 (the source's name)
[22] = (§7) Cytotoxicity on normal human lymphocytes(HL) (O.D.=0.114+/-0.01); type: functional; settings: read-out: TC50 (the source's name)
Mus musculus [23] = organism: Mus musculus; experiment: Cytotoxicity on NSO murine cell line (O.D.=0.125+/-0.015); type: functional; settings: read-out: TC50 (the source's name)
[24] = Selectivity index was (IC50/EC50) determined in C8166 cells; type: functional
NIH3T3 [25] = experiment: Cytotoxicity on 3T3 fibroblasts (3T3F) murine cell line (O.D.=0.131+/-0.014); type: functional; settings: Mus musculus, read-out: TC50 (the source's name)
C8166 [26] = experiment: (§8) Selectivity index was determined in C8166 cells; type: functional, Homo sapiens
Procedure, shortened: (§9)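 C8166 CD4+ T-cell line (HTLV-I genome, only tat expressed) acutely infected with lymphocytotropic HIV-1 IIIB. […] Read-out is HIV-p24 antigen in supernatants. AZT positive control was run at the same time. SI = IC50/EC50.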

[27] = as §7; settings: read-out: TC50 (the source's name)
[28] = as §8; type: functional; procedure, shortened: as §9
[29] = Selectivity index was determined in CEM-SS cells; type: functional; procedure, shortened: as §1
[30] = Selectivity index between IC50 of HIV-1-p24 and EC50 of HIV-1-p24 (IC50/EC50); type: functional
Procedure, shortened: (§10)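 Macrophages from adherent PBMC (10^6/mL, RPMI-1640 with 20% heat-inactivated FCS), 10^5 per well, >95% pure, infected with monocytotropic HTLV-III Ba-L. Antiviral activity read 14 days after infection. […] SI = IC50/EC50. AZT control run in parallel.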

[31] = tested on: Human immunodeficiency virus 1; experiment: Inhibition of HIV-1-p24 antigen production in monocyte-macrophages (in vitro anti-HIV-1 activity); type: functional, organism-based; procedure, shortened: as §10
C8166 [32] = experiment: Antiviral activity alone against HIV-IIIB in C8166 cells; type: functional, cell-based; settings: Homo sapiens; procedure, shortened: as §9
C8166 [33] = experiment: Synergistic antiviral activity with AZT (DDI), against HIV-IIIB in C8166 cells; type: functional, cell-based; settings: Homo sapiens
Procedure, shortened: (§11)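 C8166 cells infected with HIV-IIIB and treated with compound combined with AZT (or DDI). Combination index calculated by the Chou-Talalay multiple drug effect analysis under both mutually exclusive and mutually nonexclusive assumptions.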

[34] = as §4; settings: read-out: TC50 (the source's name)
NIH3T3 [35] = experiment: as §5; type: functional; settings: Mus musculus, read-out: TC50 (the source's name)
C8166 [36] = experiment: Synergistic antiviral activity of AZT (DDI) with the compound, against HIV-IIIB in C8166 cells; type: functional, cell-based; settings: Homo sapiens; procedure, shortened: as §11
CEM-SS [37] = experiment: as §6; type: cell-based; settings: Homo sapiens
[38] = tested on: Human immunodeficiency virus 1; experiment: Inhibition of HIV-1-p24 antigen production in monocyte-macrophages (cytotoxicity of the compound); type: organism-based; procedure, shortened: as §10

Row | SMILES | EC50 [1] [µM] | EC50 (CEM-SS [2]) [µM] | Ki [3] [µM] | CC50 (Daudi [4]) [µM] | IC50 (C8166 [5]) [µM] | SI [6] | Ki [7] [µM] | Ki [8] [µM] | Ki [9] [µM] | CC50 (Mus musculus [10]) [µM] | SI [11] | Ki [13] [µM] | CC50 (CEM-SS [14]) [µM] | Ki [15] [µM] | CC50 (Daudi [21]) [µM] | CC50 [22] [µM] | CC50 (Mus musculus [23]) [µM] | CC50 (NIH3T3 [25]) [µM] | further results
1 | O=c1c2cccn2c2ccc(Cl)cc2n1CCNC(=S)Nc1ccc(Br)cn1 | 0.061 | 0.0018 | 0.24 | 960 | 7 | >1080 | 0.9 | 0.15 | 0.16 | 970 | 123 | 0.02 | > 2 | 0.02 | – | – | – | – | CC50 [12]: 970 µM; CC50 (Murine cell line): 980 µM
2 | O=c1c2cccn2c2ccccc2n1CCNC(=S)Nc1ccc(Br)cn1 | 0.38 | – | 4 | – | – | – | 2.5 | 0.1 | 0.105 | – | – | 0.058 | – | 0.112 | – | – | – | – | CC50 (Mus musculus [16]): 800 µM; CC50 (NIH3T3 [17]): 800 µM; CC50 (Daudi [18]): 800 µM; IC50 (C8166 [19]): 17 µM; CC50 [20]: 800 µM
3 | Fc1cccc2c1nc(OCCNC(=S)Nc1ccc(Br)cn1)c1cccn12 | 0.02 | 0.0029 | 0.3 | – | 125 | >690 | 0.7 | 0.35 | 0.15 | – | – | 0.058 | > 2 | 0.029 | > 1000 | > 1000 | > 1000 | > 1000 | SI [24]: 6250
4 | S=C(NCCOc1nc2cc(Cl)ccc2n2cccc12)Nc1ccc(Br)cn1 | 0.025 | – | 0.09 | – | 93 | – | 0.1 | 0.21 | 0.12 | – | – | – | – | 0.12 | > 1000 | > 1000 | > 1000 | > 1000 | SI (C8166 [26]): 3720
5 | O=c1c2cccn2c2c(F)cccc2n1CCNC(=S)Nc1ccc(Br)cn1 | 0.2 | 0.0019 | 0.9 | – | 21 | – | 0.2 | 0.4 | 0.8 | – | – | 0.04 | > 2 | 0.06 | 510 | – | 520 | 500 | CC50 [27]: 510 µM; SI [28]: 105; SI [29]: >110
6 | O=c1c2cccn2c2ccc(F)cc2n1CC/N=C(\S)Nc1ccc(Br)cn1 | 0.032 | 0.063 | 1 | 19 | 15 | >3170 | 1.2 | 0.65 | 0.7 | 20 | 468 | 0.029 | – | 0.04 | – | – | – | – | SI [30]: 12200; EC50 [31]: 0.004 µM; EC50 (C8166 [32]): 0.066 µM; EC50 (C8166 [33]): 0.057 µM; CC50 [34]: 20 µM; CC50 (NIH3T3 [35]): 20 µM; EC50 (C8166 [36]): 0.085 µM; IC50 (CEM-SS [37]): > 200 µM; IC50 [38]: 49 µM
